# Source: PubChem
# An excerpt weighted towards active compounds, which were near 2.3% of everything screened.
# TRPC6 inh: blocks the mouse TRPC6 cation channel | Q61143 | HEK293-TRPC6, membrane potential dye, ACh-evoked depolarization; hits give low values | B-score at 10 µM | hit rate 1.1% among 310,000 | AID 2553;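 active means B-score under library mean minus 3 SD, initial fluorescence not abnormally high, positive integrated signal ratio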;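 further: B-score derived from integrated fluorescence ratio over the kinetic read; more negative B-score means stronger inhibition of depolarization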
# Target sequence (Q61143 whole entry, looked up): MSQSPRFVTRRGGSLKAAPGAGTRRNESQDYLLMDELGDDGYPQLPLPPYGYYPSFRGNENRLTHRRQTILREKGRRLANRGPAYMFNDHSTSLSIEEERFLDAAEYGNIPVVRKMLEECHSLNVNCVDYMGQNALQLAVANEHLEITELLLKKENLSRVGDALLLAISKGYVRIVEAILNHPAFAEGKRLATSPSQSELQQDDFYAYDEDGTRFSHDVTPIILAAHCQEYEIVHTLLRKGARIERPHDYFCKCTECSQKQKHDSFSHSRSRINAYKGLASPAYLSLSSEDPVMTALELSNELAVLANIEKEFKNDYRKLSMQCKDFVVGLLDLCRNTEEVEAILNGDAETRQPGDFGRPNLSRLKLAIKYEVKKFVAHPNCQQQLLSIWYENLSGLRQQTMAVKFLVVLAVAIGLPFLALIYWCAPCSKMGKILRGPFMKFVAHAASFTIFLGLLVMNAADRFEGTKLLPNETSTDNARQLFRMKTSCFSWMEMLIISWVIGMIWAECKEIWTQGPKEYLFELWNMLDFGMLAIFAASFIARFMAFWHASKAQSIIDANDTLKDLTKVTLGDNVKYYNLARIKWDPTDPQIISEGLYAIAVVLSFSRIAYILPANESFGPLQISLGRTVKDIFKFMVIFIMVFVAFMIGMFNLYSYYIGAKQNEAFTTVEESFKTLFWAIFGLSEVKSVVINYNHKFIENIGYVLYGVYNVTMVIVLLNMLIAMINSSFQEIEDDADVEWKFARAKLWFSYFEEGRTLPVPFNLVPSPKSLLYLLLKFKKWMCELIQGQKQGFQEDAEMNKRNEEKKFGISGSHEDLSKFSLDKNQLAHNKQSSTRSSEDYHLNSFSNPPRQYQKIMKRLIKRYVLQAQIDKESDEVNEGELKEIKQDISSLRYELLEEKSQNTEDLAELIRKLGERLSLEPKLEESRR
# TRPC4 block: inhibitors of mouse TRPC4 channel; B-score at 10 µM; HEK293 TRPC4beta/mu-opioid, DAMGO-evoked Fluo4 calcium flux; hits give low values; hit rate 0.39% among 300,000;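 active means B-score over 3 SD under the library average, no early fluorescence shift, positive overall ratio signal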
#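 Material: HEK293 cells with stable TRPC4beta plus mu-opioid receptor expression; probe or stimulus: DAMGO in two steps, submaximal then maximal; technique: Fluo4 calcium fluorescence by kinetic imaging, 5 s 1 Hz baseline; measure: integrated fluorescence ratio relative to baseline, converted to per-well B score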
# TRPC6 act: activators of mouse TRPC6 channel; Q61143; B-score at 10 µM; hit rate 0.13% among 310,000; AID 2550; HEK293-TRPC6 membrane potential dye fluorescence; hits give high values;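 active means B-score of the integrated fluorescence ratio above library mean plus 3 SD, and starting fluorescence ratio within library mean plus 5 SD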;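 further: higher score means more depolarization so channel activation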
# TRPC4 act: TRPC4 (mouse) channel activation. hit rate 0.49% among 310,000. HEK293 TRPC4beta/mu-opioid, Fluo4 calcium fluorescence; hits give high values. B-score at 10 µM;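 active means B-score above 5 SD of library B-scores, and initial fluorescence ratio not above library mean plus 5 SD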;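 further: positive B-score marks a calcium rise read as TRPC4 activation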
#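 System – HEK293 cells stably co-expressing mouse TRPC4beta and mu-opioid receptor · Signal – Fluo4 calcium-sensitive dye fluorescence, kinetic, 1 Hz baseline · Benchmarks – buffer (low) and maximal DAMGO (high) · Read-out – B score of integrated fluorescence ratio per well · Incubation – dye loading 45 min room temperature, 110 s kinetic read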
# TRPC4 PAM: allosterically enhances the mouse TRPC4 cation channel. Q9QUQ5. HEK293 TRPC4beta/mu-opioid, DAMGO EC20, Fluo-4 Ca2+ flux; hits give high values. B-score at 10 µM. hit rate 0.42% among 310,000. AID 2227;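 active means B-score of calcium response area above 5 SD of library B-scores, with initial fluorescence ratio within 5 SD of library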;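 further: B-score of integrated fluorescence ratio over time as area under calcium response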
# TRPC4 spec 2: second selectivity test of TRPC6 inhibitors: effect on mouse TRPC4; hit rate 42% among 920; AID 2776; shares compounds with TRPC6 inh; inhibition, % at 10 µM; HEK293 TRPC4/MOR, membrane potential dye fluorescence; channel activated by saturating DAMGO dose;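 active means compounds whose fluorescence signal differed from control wells by over 3 SD, either direction, in both duplicate plates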
# TRPC4 spec: mouse TRPC4 off-target activity of TRPC6 inhibitors. HEK293 TRPC4/mu-opioid, membrane potential fluorescence. hit rate 61% among 920. shares compounds with TRPC6 inh. activity change, negative = inhibition, % at 10 µM;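 active means rise or fall in signal beyond 3 SD of buffer-only wells in both replicate plates, either sign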;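 further: integrated kinetic ratio of fluorescence range over baseline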
# HEK293 MPD ctr 2-1: parental HEK293 nonspecific activity of TRPC6 inhibitors, second screen; shares compounds with TRPC6 inh; parental HEK293 membrane potential dye fluorescence; maximal acetylcholine challenge after compound addition; signal change vs control, % at 10 µM; hit rate 31% among 920;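 active means membrane potential signal moving either way by over 3 SD of the maximum-effect control, in both duplicate plates, meaning non-specific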
# HEK293 MPD ctr-1: checks TRPC6 inhibitor effects in parental HEK293 cells. membrane potential signal change, % at 10 µM. shares compounds with TRPC6 inh. hit rate 60% among 920. parental HEK293 membrane potential dye fluorescence. AID 2780;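 active means membrane potential signal shifting up or down by more than 3 SD of buffer-only wells, on both duplicate plates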
# HEK293 MPD ctr-2: counter-screen for TRPC6 modulators: effect in parental HEK293 cells | shares compounds with TRPC6 inh | membrane potential dye fluorescence | membrane potential signal change, % at 10 µM | hit rate 51% among 2,400;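 active means membrane potential signal moves up or down beyond 5 SD from buffer-only wells, on both duplicate plates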
# HEK293 MPD ctr 2-2: second counter-screen for TRPC6 modulators: effect in parental HEK293 cells; shares compounds with TRPC6 inh; membrane potential dye fluorescence; after compound, maximal acetylcholine stimulation; inhibition, % at 10 µM; hit rate 14% among 2,400;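 active means membrane potential signal drops by more than 5 SD from the mean control signal, in both duplicate plates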;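 further: plate controls were acetylcholine ECmax control wells for no effect and buffer only wells for full effect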
# TRPC4 ctr mod: tests whether TRPC6 modulators also affect mouse TRPC4 | shares compounds with TRPC6 inh | HEK293 TRPC4/mu-opioid, membrane potential fluorescence | percent change from control (negative = decrease, positive = increase), % at 10 µM | hit rate 69% among 2,400 | AID 488927;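 active means membrane potential signal moved up or down beyond 5 SD of buffer control wells, in both duplicate plates, actives on both sides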;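 further: plate controls were assay buffer wells for no effect and DAMGO maximal-effect wells for full effect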
# TRPC4 ctr inh 2: mouse TRPC4 off-target activity of TRPC6 modulators, second screen; shares compounds with TRPC6 inh; HEK293 TRPC4/mu-opioid, membrane potential dye fluorescence; stimulated with maximal-effect DAMGO; inhibition, % at 10 µM; hit rate 55% among 2,400; AID 488928;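 active means drop in membrane potential signal beyond 5 SD of the control wells in both duplicate plates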;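 further: TRPC4 counter screen for TRPC6 hits run under conditions tuned for TRPC6 not TRPC4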
# TRPC6 block conf: confirmation of mouse TRPC6 inhibitors. shares compounds with TRPC6 inh. HEK293-TRPC6, membrane potential dye, ACh-evoked depolarization. inhibition, % at 10 µM. hit rate 43% among 3,300. AID 488960;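 active means fluorescence ratio falls more than 5 SD below the full-stimulation control mean, in both duplicate runs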;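 further: integrated fluorescence ratio of peak minus minimum over baseline after agonist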
# TRPC6 act conf: confirmation of mouse TRPC6 activators; shares compounds with TRPC6 inh; HEK293-TRPC6 membrane potential dye fluorescence, FDSS; activation, % at 10 µM; hit rate 11% among 2,800;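 active means ratio signal rise beyond 5 SD above unstimulated control wells' mean, seen in both duplicate runs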;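 further: plate controls were buffer EC0 wells for no effect and acetylcholine ECmax response for full effect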
# Numbers without * were called inactive; i = inactive; x = no result given; + = active, no number.
SMILES,TRPC6 inh,TRPC4 block,TRPC6 act,TRPC4 act,TRPC4 PAM,HEK293 MPD ctr-2,HEK293 MPD ctr 2-2,TRPC4 ctr mod,TRPC4 ctr inh 2,TRPC6 block conf,TRPC6 act conf,others
COc1ccccc1CN1CCNC(=O)C1CC(=O)N(C)Cc1nc(C)cs1 (stereo not drawn),i,i,i,i,i,x,x,x,x,x,x,
O=S(=O)(Nc1nc2ccccc2nc1Nc1ccc(N2CCOCC2)cc1)c1cc(Cl)ccc1Cl,-6.7*,i,i,i,i,x,x,x,x,i,i,TRPC4 spec 2=78%*;TRPC4 spec=-10%*;HEK293 MPD ctr 2-1=i;HEK293 MPD ctr-1=-241%*
COCC1CCCCC1OS(N)(=O)=O (stereo not drawn),i,i,i,i,i,x,x,x,x,x,x,
CCOc1ccc(-c2nnc(-c3ccccc3)n2-c2ccccc2)cc1,i,i,i,i,i,x,x,x,x,x,x,
COC(=O)c1c(C)oc(C)c1S(=O)(=O)NCc1ccc(Cl)cc1Cl,i,i,i,i,i,x,x,x,x,x,x,
O=C(NCCCN1CCOCC1)C1Nc2ccc(OC(F)(F)F)cc2C2C=CCC12 (stereo not drawn),-9.7*,i,i,i,i,i,i,i,i,i,i,
Cc1cc(OCCCCCN2CCCC2)ccc1Cl,i,i,i,i,i,x,x,x,x,x,x,
CN(C(=O)CN(c1ccccc1)S(=O)(=O)c1ccc(F)cc1)C1CCS(=O)(=O)C1 (stereo not drawn),i,i,i,i,i,x,x,x,x,x,x,
CCOc1ccc(C2Nc3cccc4cccc(c34)N2)cc1OC,i,i,i,i,i,x,x,x,x,x,x,
Cc1nnc(SCC(=O)NC(C)(C)C)n1NCc1cccc(Br)c1,i,i,i,i,i,x,x,x,x,x,x,
O=C(Nc1c2c(nn1-c1ccc(F)cc1)CSC2)c1ccc(S(=O)(=O)N2CCOCC2)cc1,-5.6*,i,i,i,i,i,i,i,i,i,i,
O=C(NC1CC1)c1cccc(S(=O)(=O)Nc2ccccc2F)c1,i,i,i,i,i,x,x,x,x,x,x,
N#CCOC(=O)[C@H](Cc1ccccc1)N1C(=O)c2ccccc2C1=O,-7.1*,i,i,i,i,x,x,x,x,i,i,TRPC4 spec 2=i;TRPC4 spec=-0.7%*;HEK293 MPD ctr 2-1=i;HEK293 MPD ctr-1=i
CC(Nc1nc(-c2ccccc2O)nc2ccccc12)c1ccccc1 (stereo not drawn),i,i,i,i,i,x,x,x,x,x,x,
CC(=O)/C(C(=N)N1CCN(C(c2ccccc2)c2ccccc2)CC1)=C(\C)O,-7*,i,i,i,i,x,x,x,x,i,i,TRPC4 spec 2=i;TRPC4 spec=i;HEK293 MPD ctr 2-1=i;HEK293 MPD ctr-1=i
COc1cc(/C=C(\C#N)c2nc3ccccc3o2)ccc1O,i,i,63*,78*,i,+,i,290%*,i,i,362%*,
CC(C)CC[n+]1ccccc1/C=C/c1ccc(N(C)C)cc1,-5.8*,i,i,66*,i,719%*,113%*,115%*,i,68%*,x,
N#C/C(=C\c1c(N2CCC(C(N)=O)CC2)nc2ccccn2c1=O)C(=O)NC1CCCCC1,i,i,i,i,i,x,x,x,x,x,x,
Cc1ccc(O)c(NC(=S)NC(=O)C(C)C)c1,i,i,i,i,i,x,x,x,x,x,x,
COc1ccc(CCN2CC(C(=O)N(C)C3CCOCC3)CCC2=O)cc1 (stereo not drawn),i,i,i,i,i,x,x,x,x,x,x,
CC(C)COc1ccc(S(=O)(=O)NNC(=O)c2cc3ccccc3o2)cc1,i,i,i,i,i,x,x,x,x,x,x,
COCCCN(CC(=O)O)S(=O)(=O)c1cccc(Cl)c1,i,i,i,i,i,x,x,x,x,x,x,
CN1CCN(Cc2nc3ccccc3c(=O)n2CC#N)CC1,-6.9*,i,i,i,i,x,x,x,x,i,i,TRPC4 spec 2=i;TRPC4 spec=i;HEK293 MPD ctr 2-1=i;HEK293 MPD ctr-1=i
CCCN1C(=O)/C(=C/c2ccc(N3CCCC3)c(C)c2)NC1=S,i,i,63*,58*,i,670%*,i,226%*,i,i,136%*,
O=C(c1ccc(Cn2cc(Cl)cn2)o1)N1CCN(Cc2ccc3c(c2)OCO3)CC1,-5.7*,i,i,i,i,98%*,i,18%*,i,40%*,x,
O=C(Nc1ccccc1-c1ccccc1)NC1CC2CCCC(C1)N2Cc1ccc(F)cc1 (stereo not drawn),-8*,i,i,i,i,x,x,x,x,51%*,i,TRPC4 spec 2=51%*;TRPC4 spec=4.8%*;HEK293 MPD ctr 2-1=i;HEK293 MPD ctr-1=4.0%*
Cc1ccc(Nc2c(-c3ccc(N4CCOCC4)cc3)nc3ncccn23)c(C)c1,-6.1*,i,i,i,i,-143%*,62%*,-29%*,96%*,84%*,i,
CCN(CC)c1ccc(S(=O)(=O)N2CCCCC2)cc1NC(=O)C1CCC1,-5.5*,i,12*,i,i,i,i,22%*,30%*,76%*,96%*,
FC(F)Sc1ccc(-n2cc(-c3ccc(Cl)cc3)[n+]3c2CCC3)cc1,-7*,i,i,i,i,x,x,x,x,53%*,i,TRPC4 spec 2=i;TRPC4 spec=-14%*;HEK293 MPD ctr 2-1=-40%*;HEK293 MPD ctr-1=-216%*
CN(C)C=Nc1c(Br)cc(Br)c2nonc12,i,i,25*,i,i,984%*,i,136%*,i,i,190%*,
